This note sets out measurements from ChEMBL document CHEMBL5137074 (J Med Chem, 2022).

Data set [1] has as its target T1, Membrane-associated tyrosine- and threonine-specific cdc2-inhibitory kinase (Homo sapiens, UniProt Q99640).
T1 sequence (Q99640 whole entry): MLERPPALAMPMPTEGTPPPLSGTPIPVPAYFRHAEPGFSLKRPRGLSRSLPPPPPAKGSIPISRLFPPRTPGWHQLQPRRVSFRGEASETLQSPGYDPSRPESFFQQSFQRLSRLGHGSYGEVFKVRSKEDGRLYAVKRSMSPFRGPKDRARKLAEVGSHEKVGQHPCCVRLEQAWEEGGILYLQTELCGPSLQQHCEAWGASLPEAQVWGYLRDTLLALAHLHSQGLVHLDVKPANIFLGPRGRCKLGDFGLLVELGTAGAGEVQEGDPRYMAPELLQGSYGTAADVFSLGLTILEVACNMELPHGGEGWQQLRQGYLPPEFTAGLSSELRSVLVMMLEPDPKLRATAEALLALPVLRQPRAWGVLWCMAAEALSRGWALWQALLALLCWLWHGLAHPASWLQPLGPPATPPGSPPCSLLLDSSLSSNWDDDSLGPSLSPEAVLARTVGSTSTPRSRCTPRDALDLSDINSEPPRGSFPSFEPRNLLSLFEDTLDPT

Another data set concerns the target Wee1-like protein kinase (Homo sapiens, UniProt P30291). Briefly: Inhibition of WEE1 (unknown origin).
For a further data set, the target named is T2, Ephrin type-B receptor 3 (Homo sapiens, UniProt P54753).
T2 sequence (P54753 whole entry): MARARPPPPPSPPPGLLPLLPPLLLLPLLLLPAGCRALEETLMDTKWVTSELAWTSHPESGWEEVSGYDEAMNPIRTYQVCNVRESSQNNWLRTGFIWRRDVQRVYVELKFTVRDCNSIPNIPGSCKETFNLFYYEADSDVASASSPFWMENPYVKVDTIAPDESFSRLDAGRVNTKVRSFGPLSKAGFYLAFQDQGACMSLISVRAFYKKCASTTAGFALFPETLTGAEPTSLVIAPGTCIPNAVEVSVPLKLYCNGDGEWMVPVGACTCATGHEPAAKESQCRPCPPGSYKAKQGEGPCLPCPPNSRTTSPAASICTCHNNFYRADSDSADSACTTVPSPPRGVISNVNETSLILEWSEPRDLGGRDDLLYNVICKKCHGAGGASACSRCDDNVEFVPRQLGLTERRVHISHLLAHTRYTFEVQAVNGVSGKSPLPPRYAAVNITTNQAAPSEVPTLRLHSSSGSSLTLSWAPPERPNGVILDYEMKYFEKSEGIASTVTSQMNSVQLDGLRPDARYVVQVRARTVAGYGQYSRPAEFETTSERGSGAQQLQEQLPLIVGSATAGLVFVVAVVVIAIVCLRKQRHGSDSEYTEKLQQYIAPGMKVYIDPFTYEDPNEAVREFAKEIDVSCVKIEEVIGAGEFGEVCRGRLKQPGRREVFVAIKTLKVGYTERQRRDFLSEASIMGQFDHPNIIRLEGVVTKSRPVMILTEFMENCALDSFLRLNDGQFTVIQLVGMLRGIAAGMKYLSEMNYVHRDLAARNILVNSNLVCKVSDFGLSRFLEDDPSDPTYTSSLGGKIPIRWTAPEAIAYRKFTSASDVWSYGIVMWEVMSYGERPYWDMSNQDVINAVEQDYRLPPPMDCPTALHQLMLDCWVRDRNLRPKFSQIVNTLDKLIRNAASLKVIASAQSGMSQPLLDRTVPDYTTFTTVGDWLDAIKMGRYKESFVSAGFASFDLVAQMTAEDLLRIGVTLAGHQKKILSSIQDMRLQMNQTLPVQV
As to the kind of experiment: Inhibition of full length Nano-luc fused EPHB3 in human HEK-293T cells incubated for 2 hrs by cell based NanoBRET target engagement assay. Put shortly:
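HEK293T cells transiently transfected with the NanoLuc–kinase fusion vector plus carrier DNA and left overnight at 37 °C/5% CO2. Cells were resuspended in phenol red-free Opti-MEM at 17000 cells/well with the tracer. They were then exposed to compound for 2 h at 37 °C, and substrate/inhibitor mix was added. Acceptor (610 nm) and donor (450 nm) emissions were read.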

Data set [2] can be described thus: Plasma protein binding in rat at 1 uM.
For data set [3] the following is noted: rat, in vivo, iv, 1 mg/kg, 24 h.
The conditions of data set [4]: rat, in vivo, po, 5 mg/kg, 24 h.
A further data set concerns the target Cytochrome P450 2D6 (Homo sapiens, UniProt P10635). As to the kind of experiment: Inhibition of CYP2D6 (unknown origin).
Another data set has as its target Cytochrome P450 2C9 (Homo sapiens, UniProt P11712). Briefly: Inhibition of CYP2C9 (unknown origin).
Data set [5] in a line: Apparent permeability across apical to basolateral side in human Caco-2 cells. (In general: Passage across Caco-2 layers is used to estimate intestinal permeability.)
Data set [6] addresses T3, Cytochrome P450 3A4 (Homo sapiens, UniProt P08684). As to the kind of experiment: Inhibition of CYP3A4 (unknown origin).
Data set [7] in a line: Metabolic stability in human hepatocytes assessed as intrinsic clearance measured per 10^6 cells.
Data set [8] in a line: Oral bioavailability in CD-1 mouse at 2.5 to 5 mg/kg measured upto 24 hrs by HPLC-LCMS analysis. The data set is classed as ADME, organism-based. The following applies: in vivo, dose 2.5-5 mg/kg. The gist of the method: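 Female CD1 mice (20–30 g) dosed IV at 1 mg/kg as a solution. Oral dosing at 2.5 or 5 mg/kg as a suspension in 0.5% methyl cellulose. […] Non-compartmental analysis.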

Data set [9] is described as follows: Plasma protein binding in human at 1 uM. Type of data set: ADME, cell-free. The gist of the method:
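Plasma protein binding measured at 1 μM compound in human plasma, with rat plasma run alongside.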

Data set [10] can be described thus: Oral bioavailability in Beagle dog at 1 mg/kg measured upto 24 hrs by reversed phase LCMS analysis. Type of data set: ADME, organism-based, Canis lupus familiaris. Particulars: in vivo.
Data set [11] in a line: Oral bioavailability in Cynomolgous monkey at 1 mg/kg measured upto 24 hrs by reversed phase LCMS analysis. The data set is classed as ADME, organism-based, Macaca fascicularis. The following applies: cynomolgus monkey, in vivo.
The target of data set [12] is T3, Cytochrome P450 3A4. As to the kind of experiment: Induction of CYP3A4 in human hepatocytes at 3 uM relative to rifampicin. Type of data set: ADME, cell-based, Hepatocyte. The gist of the method: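 Single-donor human hepatocytes exposed at 3 μM. CYP3A4 induction expressed as % of the 10 μM rifampicin positive control.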

T3 sequence (P08684 whole entry): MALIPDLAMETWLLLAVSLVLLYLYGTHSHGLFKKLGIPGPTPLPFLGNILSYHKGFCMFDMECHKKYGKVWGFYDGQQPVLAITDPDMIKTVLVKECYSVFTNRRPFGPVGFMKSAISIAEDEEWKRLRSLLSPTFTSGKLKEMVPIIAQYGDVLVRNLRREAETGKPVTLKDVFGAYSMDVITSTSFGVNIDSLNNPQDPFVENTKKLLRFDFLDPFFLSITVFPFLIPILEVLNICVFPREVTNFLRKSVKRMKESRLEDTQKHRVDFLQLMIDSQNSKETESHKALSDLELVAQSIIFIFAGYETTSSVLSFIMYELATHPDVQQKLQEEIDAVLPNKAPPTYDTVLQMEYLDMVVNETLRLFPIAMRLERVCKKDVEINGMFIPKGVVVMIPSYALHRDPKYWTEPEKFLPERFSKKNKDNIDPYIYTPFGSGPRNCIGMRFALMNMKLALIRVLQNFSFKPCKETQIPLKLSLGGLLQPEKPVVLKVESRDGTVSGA
Sequence of Wee1-like protein kinase (P30291 whole entry): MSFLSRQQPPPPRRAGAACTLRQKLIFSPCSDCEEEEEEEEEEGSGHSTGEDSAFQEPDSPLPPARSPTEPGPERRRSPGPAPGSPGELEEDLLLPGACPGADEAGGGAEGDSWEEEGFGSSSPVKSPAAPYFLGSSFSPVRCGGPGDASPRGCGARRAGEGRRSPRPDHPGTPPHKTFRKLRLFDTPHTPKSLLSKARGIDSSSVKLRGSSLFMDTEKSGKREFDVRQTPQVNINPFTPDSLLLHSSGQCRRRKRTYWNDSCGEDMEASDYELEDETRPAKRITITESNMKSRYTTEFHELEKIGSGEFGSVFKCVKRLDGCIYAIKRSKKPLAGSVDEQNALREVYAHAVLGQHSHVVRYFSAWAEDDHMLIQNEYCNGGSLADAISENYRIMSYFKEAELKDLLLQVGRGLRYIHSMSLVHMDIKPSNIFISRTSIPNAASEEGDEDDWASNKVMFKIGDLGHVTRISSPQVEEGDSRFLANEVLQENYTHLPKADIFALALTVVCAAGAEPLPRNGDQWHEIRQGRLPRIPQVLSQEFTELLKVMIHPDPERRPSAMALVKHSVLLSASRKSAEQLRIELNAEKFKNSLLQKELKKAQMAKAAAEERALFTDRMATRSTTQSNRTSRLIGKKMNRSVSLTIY
Sequence of Cytochrome P450 2D6 (P10635 whole entry): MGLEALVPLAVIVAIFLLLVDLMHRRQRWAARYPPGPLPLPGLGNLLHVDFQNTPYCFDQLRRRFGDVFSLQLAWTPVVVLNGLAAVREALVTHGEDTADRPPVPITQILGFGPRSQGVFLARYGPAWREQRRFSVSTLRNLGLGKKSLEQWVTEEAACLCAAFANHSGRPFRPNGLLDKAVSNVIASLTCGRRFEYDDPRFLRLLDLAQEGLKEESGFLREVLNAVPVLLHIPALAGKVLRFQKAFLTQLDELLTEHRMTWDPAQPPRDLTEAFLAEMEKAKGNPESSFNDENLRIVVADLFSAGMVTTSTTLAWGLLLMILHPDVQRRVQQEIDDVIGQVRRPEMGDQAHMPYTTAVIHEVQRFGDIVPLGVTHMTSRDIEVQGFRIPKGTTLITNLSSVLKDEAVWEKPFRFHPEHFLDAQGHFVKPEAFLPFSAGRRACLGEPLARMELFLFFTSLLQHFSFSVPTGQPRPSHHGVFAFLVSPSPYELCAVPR
Sequence of Cytochrome P450 2C9 (P11712 whole entry): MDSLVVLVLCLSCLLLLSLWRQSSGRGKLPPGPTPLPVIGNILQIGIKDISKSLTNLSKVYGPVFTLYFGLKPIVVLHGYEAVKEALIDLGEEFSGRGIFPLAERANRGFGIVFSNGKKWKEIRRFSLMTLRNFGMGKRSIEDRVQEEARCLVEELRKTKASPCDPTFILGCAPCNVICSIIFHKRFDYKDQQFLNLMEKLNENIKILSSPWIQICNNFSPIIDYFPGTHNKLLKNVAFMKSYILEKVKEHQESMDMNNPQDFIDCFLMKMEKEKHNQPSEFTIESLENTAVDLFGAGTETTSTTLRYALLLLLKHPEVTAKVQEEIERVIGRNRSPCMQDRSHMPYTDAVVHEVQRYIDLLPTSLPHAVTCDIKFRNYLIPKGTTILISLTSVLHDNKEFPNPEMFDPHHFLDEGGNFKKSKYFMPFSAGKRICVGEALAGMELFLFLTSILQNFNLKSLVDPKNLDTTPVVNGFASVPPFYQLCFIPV

One may read the IC50 as the concentration needed to halve the response being measured. Consider `Cc1ccc(O)c(C)c1-n1c(N)c(C(N)=O)c2nc3cccc(-c4ccnn4C)c3nc21`, for which the IC50 in data set [1] was less than 0.003 µM.
In turn, `NC(=O)c1c(N)n(-c2cccc(O)c2)c2nc3ccccc3nc12` yielded an IC50 on Wee1-like protein kinase of 19600 nM.
`Cc1ccc(O)c(C)c1-n1c(N)c(C(N)=O)c2nc3cc(Br)ccc3nc21`: in data set [1], the IC50 was less than 0.003 µM.
For the compound `Cc1ccc(O)c(C)c1-n1c(N)c(C(N)=O)c2nc3ccccc3nc21`, inhibition on Wee1-like protein kinase was half-maximal at 580 nM (IC50).
At Wee1-like protein kinase, `Cc1c(O)cccc1-n1c(N)c(C(N)=O)c2nc3ccccc3nc21` showed an IC50 of 2200 nM.
`Cc1ccc(O)cc1-n1c(N)c(C(N)=O)c2cc3ccccc3nc21` yielded an IC50 on Ephrin type-B receptor 3 of 7 nM.
In data set [1], `NC(=O)c1c(N)n(-c2cccc3[nH]cnc23)c2nc3ccccc3nc12` returned a half-maximal inhibitory concentration (IC50) greater than 20 µM.
Consider `Cc1cnc2c(c1)c(C(N)=O)c(N)n2-c1c(C)ccc(O)c1C`, for which, in [2], the PPB came to 73.8%. The CL free in data set [3] was determined as 76 mL/min/kg. In addition, in data set [4], the F is 62%.
In turn, `Cc1ccc(O)c(C)c1-n1c(N)c(C(N)=O)c2nc3cccc(C4=CCCC4)c3nc21` registered an IC50 in data set [1] of less than 0.003 µM.
As to `Cc1ccccc1-n1c(N)c(C(N)=O)c2nc3ccccc3nc21`, the IC50 in data set [1] was greater than 20 µM.
For `Cc1ccc(O)c(C)c1-n1c(N)c(C(N)=O)c2nc(N3CCOCC3)cnc21`, the IC50 against Cytochrome P450 2D6, on Cytochrome P450 2C9 and on Cytochrome P450 3A4 [6] was greater than 30 µM throughout. Moreover, in data set [5], the Papp is 5.8 10^-6 cm/s. This compound also came in with a PPB in data set [2] of 62.8%. In addition, the CLH in [7] was less than 3 µL/min. The compound further had a CL free in [3] of 151 mL/min/kg. Moreover, the F in data set [4] is recorded as 18%.
In turn, `Cc1ccc(O)c(C)c1-n1c(N)c(C(N)=O)c2cc(C3CC3)cnc21` gave a PPB in data set [2] of 80.3%. The same compound had a CL free in [3] of 170 mL/min/kg. The same compound showed a F in data set [4] of 28%.
The hepatocyte CLint is the capacity of the preparation to metabolise the compound, expressed as a volume cleared per time. As for `Cc1ccc(O)c(C)c1-n1c(N)c(C(N)=O)c2cc(Cl)cnc21`, the IC50 at Cytochrome P450 2D6 was greater than 30 µM; against Cytochrome P450 2C9, 26 µM; against Cytochrome P450 3A4 [6], greater than 30 µM. Besides, the Papp in data set [5] is 18.3 10^-6 cm/s. Besides, the figures for the PPB in data set [2] and in [9] were 88.1% and 89.6%, respectively. Moreover, the hepatocyte CLint in [7] stood at 4.5 µL/min/1e6 cells. Moreover, the F stood at 21% in data set [8], 33% in [10], 32% in data set [11] and 37% in data set [4]. On Cytochrome P450 3A4 [12], this compound displayed an Activity of 26.7%. Besides, the CL free in [3] stood at 215 mL/min/kg.
`NC(=O)c1c(N)n(-c2cccc3[nH]ncc23)c2nc3ccccc3nc12`: on Wee1-like protein kinase, the IC50 was determined as 5200 nM.
The same measure, in the same setting: the result for `Cc1c(O)ccc(Cl)c1-n1c(N)c(C(N)=O)c2nc3ccccc3nc21` reads 230 nM; that for `NC(=O)c1c(N)n(-c2c(Cl)ccc(O)c2Cl)c2nc3ccccc3nc12`, 220 nM.
Consider `Cc1ccc(O)c(C)c1-n1c(N)c(C(N)=O)c2nccnc21`, for which the IC50 against Cytochrome P450 2D6, against Cytochrome P450 2C9 and against Cytochrome P450 3A4 [6] was greater than 30 µM throughout. The Papp in data set [5] is 19 10^-6 cm/s. In addition, in data set [2], the PPB was determined as 81%. Moreover, in data set [7], the CLH was less than 3 µL/min. In [3], this compound yielded a CL free of 81 mL/min/kg. For the same compound, the F in data set [4] turned out to be 56%.
For the compound `NC(=O)c1c(N)n(-c2cccc3[nH]nnc23)c2nc3ccccc3nc12`, the IC50 in [1] was greater than 20 µM.
In the case of `Cc1ccc(O)c(Cl)c1-n1c(N)c(C(N)=O)c2nc3ccccc3nc21`, the results for the IC50 at Wee1-like protein kinase and against Ephrin type-B receptor 3 were 940 nM and 7 nM, respectively.
In data set [2], `Cc1ccc(O)c(C)c1-n1c(N)c(C(N)=O)c2cc(Cl)c(C)nc21` came in with a PPB of 93.1%. In data set [3], this compound showed a CL free of 731 mL/min/kg. Also, in [4], the F turned out to be 24%.
Turning to `Cc1ccc(O)cc1-n1c(N)c(C(N)=O)c2nc3ccccc3nc21`, the IC50 on Wee1-like protein kinase is 3700 nM; on Ephrin type-B receptor 3, 7 nM.
`Cc1ccc(C(F)F)cc1-n1c(N)c(C(N)=O)c2nc3ccccc3nc21` gave an IC50 in data set [1] greater than 20 µM.
`NC(=O)c1c(N)n(-c2cccc3[nH]ccc23)c2nc3ccccc3nc12`: in data set [1], the IC50 was greater than 20 µM.
For `Cc1ccc2[nH]ncc2c1-n1c(N)c(C(N)=O)c2nc3ccccc3nc21`, on Wee1-like protein kinase, the IC50 was 3200 nM.
`Cc1ccc(N)cc1-n1c(N)c(C(N)=O)c2nc3ccccc3nc21` returned an IC50 in data set [1] greater than 20 µM.
The compound `Cc1ccc(O)c(C)c1-n1c(N)c(C(N)=O)c2nc3cccc(Br)c3nc21` displayed a 50% inhibitory concentration (IC50) in data set [1] of less than 0.003 µM.
The same measure, in the same setting: the result for `Cc1ccc(Cl)c(C)c1-n1c(N)c(C(N)=O)c2nc3ccccc3nc21` reads greater than 20 µM.
